Data published in ChEMBL document CHEMBL1133718, “Structure-activity relationships and binding mode of styrylquinolines as potent inhibitors of HIV-1 integrase and replication of HIV-1 in cell culture” (J Med Chem, 2000).

Assays:
[1] = tested on: Human immunodeficiency virus 1; experiment: Inhibitory effect upon disintegration catalyzed by the (50-212) deletion mutant; format: functional
Outline: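 Disintegration reaction run with 0.5 pmol D38U3 substrate and 2 pmol of the His-tagged F185K soluble HIV-1 integrase core domain (residues 50-212), expressed and purified recombinantly. Potency is reported as IC50.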

[2] = target: T1, Human immunodeficiency virus type 1 integrase (Human immunodeficiency virus 1, UniProt Q7ZJM1); experiment: Inhibitory activity against HIV-1 Integrase in 3'-end- processing
T1 sequence (Q7ZJM1 whole entry): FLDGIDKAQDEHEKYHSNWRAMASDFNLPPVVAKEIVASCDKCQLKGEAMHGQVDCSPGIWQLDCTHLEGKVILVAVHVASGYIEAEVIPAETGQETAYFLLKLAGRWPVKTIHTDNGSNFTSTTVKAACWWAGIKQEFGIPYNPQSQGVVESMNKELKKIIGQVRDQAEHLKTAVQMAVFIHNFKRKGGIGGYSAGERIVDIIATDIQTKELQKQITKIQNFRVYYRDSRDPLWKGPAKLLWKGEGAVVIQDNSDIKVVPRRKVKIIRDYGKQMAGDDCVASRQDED
Outline: (§1)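 3'-processing: 0.5 pmol U5A/U5B annealed duplex with 1 pmol purified recombinant full-length HIV-1 IN in 20 mM Tris pH 7.2, 30 mM NaCl, 10% glycerol, 10 mM DTT, 0.01% NP40, plus 10 mM MnCl2.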

[3] = Toxic concentration, estimated by MTT transformation assay; format: ADME, organism-based, Human immunodeficiency virus 1; settings: CEM cells; read-out: TC50 (the source's name)
Outline: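 Cell viability by MTT: MTT solution (7.5 mg/mL, in phosphate buffer) added to infected, drug-treated CEM wells. Incubation 4 h at 37 °C under CO2, formazan dissolved in 10% SDS/10 mM HCl, absorbance read at 570 nm.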

[4] = target: T1, Human immunodeficiency virus type 1 integrase; experiment: Inhibitory activity against HIV-1 Integrase in strand transfer (integration)
[5] = tested on: Human immunodeficiency virus 1; experiment: Antiviral activities against HIV-1 replication in CEM cells and its ability to lower the viral charge supernatants was reported; format: functional, organism-based; settings: Human immunodeficiency virus 1, CCRF-CEM
Outline: (§2)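 CEM cells infected with cell-free HIV-1 ([…] clone, produced by transfecting P4 cells), in triplicate; virus removed 2 h post-infection, then DMSO-dissolved drug added in fresh medium at increasing concentrations. 72 h supernatants infected HeLa-CD4-βGal (P4) reporter cells for 24 h; lysates incubated with CPRG, absorbance at 570 nm. Some cases used p24 antigen ELISA.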

[6] = tested on: Human immunodeficiency virus 1; experiment: Antiviral activities against HIV-1 replication in CEM cells and its ability to lower the viral charge supernatants was reported; NR is not reached; format: functional, organism-based; settings: CCRF-CEM; outline: as §2
[7] = target: T1, Human immunodeficiency virus type 1 integrase; experiment: Inhibitory activity against Integrase in strand transfer (integration)
[8] = target: T1, Human immunodeficiency virus type 1 integrase; experiment: Inhibitory activity against Integrase in 3'-end- processing; outline: as §1
[9] = target: T1, Human immunodeficiency virus type 1 integrase; experiment: Inhibitory activity against HIV-1 Integrase in strand transfer (integration) with purified recombinant enzyme
[10] = target: T1, Human immunodeficiency virus type 1 integrase; experiment: Inhibitory activity against HIV-1 Integrase in 3'-end- processing with purified recombinant enzyme

Compound	IC50 [1] [µM]	IC50 [2] [µM]	CC50 [3] [µM]	IC50 [4] [µM]	IC50 [5] [µM]	NR [6]	IC50 [7] [µM]	IC50 [8] [µM]	IC50 [9] [µM]	IC50 [10] [µM]
Nc1ccc(/C=C/c2ccc3ccc(C(=O)O)c(O)c3n2)cc1	12	3.5	100	2.2	50	–	–	–	–	–
COc1cc(/C=C/c2ccc3ccc(C(=O)O)c(O)c3n2)ccc1O	–	2.8	95	3.7	3	–	–	–	–	–
O=C(O)c1ccc2ccc(/C=C/c3cc(O)c(O)c(O)c3)nc2c1O	–	–	10	–	1.2	–	–	–	–	–
COc1cc(/C=C/c2ccc3ccc(C(=O)O)c(O)c3n2)cc(OC)c1O	–	4.9	> 100	4.5	9	–	–	–	–	–
O=C(O)c1ccc2ccc(/C=C/c3ccc(O)c(O)c3)nc2c1O	–	–	> 100	–	1.3	–	–	–	–	–
Cc1ccc2ccc(C(=O)O)c(O)c2n1	–	–	> 100	> 100	> 100	–	–	–	–	–
O=C(O)c1ccc2ccc(CCc3ccc(O)c(O)c3)nc2c1O	–	–	61	–	–	Not reached	1.5	2.3	–	–
O=C(O)c1ccc2ccc(/C=C/c3ccc(O)cc3)nc2c1O	–	1.6	> 100	1.6	95	–	–	–	–	–
COC(=O)c1ccc2ccc(/C=C/c3ccc(O)c(O)c3)nc2c1O	–	–	9.2	–	–	Not reached	> 100	> 100	–	–
COc1ccc(/C=C/c2ccc3ccc(C(=O)O)c(O)c3n2)cc1O	–	0.9	95	3.3	54	–	–	–	–	–
Oc1ccc(/C=C/c2ccc3c(Cl)cc(Cl)c(O)c3n2)cc1O	–	–	17	–	–	Not reached	> 100	> 100	–	–
O=C(O)c1ccc2ccc(/C=C/c3ccco3)nc2c1O	1.4	–	> 100	–	> 100	–	–	–	5.1	1.9
COc1cc(/C=C/c2ccc3ccc(C(=O)O)c(O)c3n2)cc(O)c1O	–	–	> 100	–	12	–	1.7	0.7	–	–
O=C(O)c1ccc2ccc(/C=C/c3ccsc3)nc2c1O	0.8	3.4	85	3	–	Not reached	–	–	–	–
O=C(O)c1ccc2ccc(/C=C/c3ccccc3)nc2c1O	3.4	5.3	31	2.1	–	Not reached	–	–	–	–
O=C(O)c1ccc2ccc(/C=C/c3cc(O)c(O)c(I)c3)nc2c1O	–	–	> 100	–	6.8	–	4.9	4	–	–
O=C(O)c1ccc2ccc(/C=C/c3cccnc3)nc2c1O	5.1	4.1	> 100	11	> 100	–	–	–	–	–
O=C(O)c1ccc2ccc(/C=C/c3cc(O)cc(O)c3)nc2c1O	–	–	> 100	–	> 100	–	3.2	3.2	–	–
O=C(O)c1ccc2ccc(/C=C/c3ccc([N+](=O)[O-])cc3)nc2c1O	2.2	1.2	43	1.7	–	Not reached	–	–	–	–
CC(=O)Nc1ccc(/C=C/c2ccc3ccc(C(=O)O)c(O)c3n2)cc1	1.7	1.4	47	1.2	–	Not reached	–	–	–	–
O=C(O)c1ccc2ccc(/C=C/c3ccc(O)cc3O)nc2c1O	–	–	> 100	–	80	–	–	–	–	–
O=C(O)c1ccc2ccc(/C=C/c3cc(Br)c(O)c(Br)c3)nc2c1O	–	1.3	–	1.2	–	–	–	–	–	–
